Laboratory results: ChEMBL document CHEMBL1828575, “Design, synthesis and antiproliferative activities of biarylolefins based on polyhydroxylated and carbohydrate scaffolds” (Eur J Med Chem, 2011)

Columns and labels:
Type in all cases: functional
NCI-H23 = assay: Cytotoxicity against human NCI-H23 cells assessed as cellular growth at 10 uM after 48 hrs by SRB assay
Summary of the method: (§1)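 NCI-60 panel lines grown in RPMI 1640 with 5% FBS and 2 mM L-glutamine. Plated at 5000–40,000 cells/well and preincubated 24 h at 37 °C, 5% CO₂, with time-zero plates fixed in TCA. Compounds, dissolved in DMSO and diluted in medium, were applied for 48 h. Cells were TCA-fixed (10% final for adherent, 16% for suspension) and stained with 0.4% SRB in 1% acetic acid. Dye was solubilised in 10 mM Tris base and read at 515 nm; growth was expressed as a percentage of untreated control.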

NCI-H522 = assay: Antitumor activity against human NCI-H522 cells after 48 hrs by SRB assay; details: NCI-H522, 48 h
Summary of the method: (§2)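 NCI60 panel in RPMI 1640 with 5% FBS and 2 mM L-glutamine. Cells were plated at 5000–40,000/well by doubling time, held 24 h, then time-zero plates were TCA-fixed. Five concentrations (10-fold or half-log dilutions of DMSO stocks) were applied for 48 h at 37 °C, 5% CO2. Cells were fixed with cold TCA (10% final adherent, 16% suspension) and stained with 0.4% SRB. Bound dye was dissolved in 10 mM Tris and read at 515 nm. GI50, TGI and LC50 were calculated per line.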

UO-31 = assay: Cytotoxicity against human UO31 cells assessed as cellular growth at 10 uM after 48 hrs by SRB assay; summary of the method: as §1
MDA-MB-468 = assay: Antitumor activity against human MDA-MB-468 cells after 48 hrs by SRB assay; details: MDA-MB-468, 48 h; summary of the method: as §2
SK-MEL-5 = assay: Cytotoxicity against human SK-MEL-5 cells assessed as cellular growth at 10 uM after 48 hrs by SRB assay; summary of the method: as §1
UACC-257 = assay: Cytotoxicity against human UACC257 cells assessed as cellular growth at 10 uM after 48 hrs by SRB assay; summary of the method: as §1
HCC 2998 = assay: Antitumor activity against human HCC2998 cells after 48 hrs by SRB assay; details: HCC 2998, 48 h; summary of the method: as §2
T47D = assay: Antitumor activity against human T47D cells after 48 hrs by SRB assay
Summary of the method: (§3)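 NCI60 panel cells grown in RPMI 1640 with 5% FBS and 2 mM L-glutamine, plated at 5000–40,000 cells/well and preincubated 24 h at 37 °C, 5% CO₂. Compound was added from DMSO at five concentrations, 10-fold or 1/2 log dilutions, then incubated 48 h.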

HCT-15 = assay: Cytotoxicity against human HCT15 cells assessed as cellular growth at 10 uM after 48 hrs by SRB assay
Summary of the method: (§4)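 NCI60 single-dose screen of cells in RPMI 1640 with 5% FBS and 2 mM L-glutamine, preincubated 24 h at 37 °C, 5% CO₂. Cells were then exposed 48 h to compound added from DMSO stock. TCA-fixed, stained with 0.4% SRB in 1% acetic acid, dye solubilised in 10 mM Tris base and read at 515 nm. Growth is given as percent of untreated control.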

SF-268 = assay: Antitumor activity against human SF268 cells after 48 hrs by SRB assay; details: SF-268, 48 h; summary of the method: as §2
SK-OV-3 [1] = assay: Antitumor activity against human SKOV3 cells after 48 hrs by SRB assay; details: SK-OV-3, 48 h; summary of the method: as §3
HOP-62 = assay: Cytotoxicity against human HOP62 cells assessed as cellular growth at 10 uM after 48 hrs by SRB assay; summary of the method: as §4
A549 = assay: Cytotoxicity against human A549 cells assessed as cellular growth at 10 uM after 48 hrs by SRB assay; summary of the method: as §4
HT-29 = assay: Antiproliferative activity against human HT-29 cells after 48 hrs by SRB assay; details: HT-29, 48 h; summary of the method: as §2
SR = assay: Antitumor activity against human SR cells after 48 hrs by SRB assay; summary of the method: as §3
SN12C = assay: Antitumor activity against human SN12C cells after 48 hrs by SRB assay; summary of the method: as §3
NCI-H460 = assay: Antitumor activity against human NCI-H460 cells after 48 hrs by SRB assay; details: NCI-H460, 48 h; summary of the method: as §2
SK-OV-3 [2] = assay: Cytotoxicity against human SKOV3 cells assessed as cellular growth at 10 uM after 48 hrs by SRB assay; summary of the method: as §1
SF-295 = assay: Antitumor activity against human SF295 cells after 48 hrs by SRB assay; details: SF-295, 48 h; summary of the method: as §2
NCI-H322M = assay: Antitumor activity against human NCI-H322M cells after 48 hrs by SRB assay; summary of the method: as §2
K562 = assay: Antitumor activity against human K562 cells after 48 hrs by SRB assay; details: K562, 48 h; summary of the method: as §2
[3] = read-out: LC50 (the source's name)
[4] = read-out: pLC50 (the source's name) (converted)

## COc1ccc(/C(=C2/O[C@@H]([C@H]3COC(C)(C)O3)[C@H]3OC(C)(C)O[C@@H]23)c2cc(OC)c(OC)c(OC)c2)cc1O
NCI-H23
  Activity: 72.29%
NCI-H522
  GI50: 2.73 µM
  TGI: 9.08 µM
NCI-H522; [3]
  CC50: > 100 µM
UO-31
  Activity: 49.1%
MDA-MB-468; read-out: GI50
  GI50: 1.45 µM
MDA-MB-468; [3]
  CC50: 80.6 µM
MDA-MB-468; read-out: TGI
  TGI: 34.1 µM
MDA-MB-468; read-out: pGI50 (converted)
  GI50: 14.5 µM
MDA-MB-468; [4]
  CC50: > 100 µM
MDA-MB-468; read-out: pTGI (converted)
  TGI: 33.9 µM
SK-MEL-5
  Activity: 59.59%
UACC-257
  Activity: 107.04%
HCC 2998; read-out: GI50
  GI50: 1.32 µM
HCC 2998; [3]
  CC50: > 100 µM
HCC 2998; read-out: TGI
  TGI: > 100 µM
HCC 2998; read-out: pGI50 (converted)
  GI50: 20.9 µM
HCC 2998; [4]
  CC50: > 100 µM
HCC 2998; read-out: pTGI (converted)
  TGI: > 100 µM
T47D; read-out: GI50
  GI50: 2.51 µM
T47D; [3]
  CC50: > 100 µM
T47D; read-out: TGI
  TGI: > 100 µM
T47D; read-out: pGI50 (converted)
  GI50: 25.1 µM
T47D; [4]
  CC50: > 100 µM
T47D; read-out: pTGI (converted)
  TGI: > 100 µM
HCT-15
  Activity: 26.94%
SF-268
  LC50 (concentration killing 50% of cells relative to time zero): > 100 µM
SF-268; read-out: GI50
  GI50: 6.95 µM
SF-268; read-out: TGI
  TGI: 31.4 µM
SF-268; read-out: pGI50 (converted)
  GI50: 6.92 µM
SF-268; [4]
  CC50: > 100 µM
SF-268; read-out: pTGI (converted)
  TGI: 31.6 µM
SK-OV-3 [1]; read-out: GI50
  GI50: 4.11 µM
SK-OV-3 [1]; [3]
  CC50: > 100 µM
SK-OV-3 [1]; read-out: TGI
  TGI: 3.85 µM
SK-OV-3 [1]; read-out: pGI50 (converted)
  GI50: 4.68 µM
SK-OV-3 [1]; [4]
  CC50: > 100 µM
SK-OV-3 [1]; read-out: pTGI (converted)
  TGI: 18.6 µM
HOP-62
  Activity: 48.49%
A549
  Activity: 84.24%
HT-29
  LC50 (50% net cell kill): > 100 µM
HT-29; read-out: GI50
  GI50: 3.99 µM
HT-29; read-out: TGI
  TGI: > 100 µM
HT-29; read-out: pGI50 (converted)
  GI50: 3.98 µM
HT-29; [4]
  CC50: > 100 µM
HT-29; read-out: pTGI (converted)
  TGI: > 100 µM
SR; read-out: GI50
  GI50: 6.27 µM
SR; [3]
  CC50: > 100 µM
SR; read-out: TGI
  TGI: > 100 µM
SR; read-out: pGI50 (converted)
  GI50: 6.31 µM
SR; [4]
  CC50: > 100 µM
SR; read-out: pTGI
  TGI: > 100 µM
SN12C; read-out: GI50
  GI50: 5.82 µM
SN12C; [3]
  CC50: > 100 µM
SN12C; read-out: TGI
  TGI: > 100 µM
SN12C; read-out: pGI50 (converted)
  GI50: 5.62 µM
SN12C; [4]
  CC50: > 100 µM
SN12C; read-out: pTGI
  TGI: > 100 µM
NCI-H460; read-out: GI50
  GI50: 4.31 µM
NCI-H460; [3]
  CC50: > 100 µM
NCI-H460; read-out: TGI
  TGI: > 100 µM
NCI-H460; read-out: pGI50 (converted)
  GI50: 4.27 µM
NCI-H460; [4]
  CC50: > 100 µM
NCI-H460; read-out: pTGI
  TGI: > 100 µM
SK-OV-3 [2]
  Activity: 36.02%
SF-295; read-out: GI50
  GI50: 7 µM
SF-295; [3]
  CC50: > 100 µM
SF-295; read-out: TGI
  TGI: 37.3 µM
SF-295; read-out: pGI50 (converted)
  GI50: 6.92 µM
SF-295; [4]
  CC50: > 100 µM
SF-295; read-out: pTGI (converted)
  TGI: 23.4 µM
NCI-H322M; read-out: GI50
  GI50: 6.58 µM
NCI-H322M; [3]
  CC50: > 100 µM
NCI-H322M; read-out: TGI
  TGI: > 100 µM
NCI-H322M; read-out: pGI50 (converted)
  GI50: 6.61 µM
NCI-H322M; [4]
  CC50: > 100 µM
NCI-H322M; read-out: pTGI
  TGI: > 100 µM
K562; read-out: GI50
  GI50: 3.22 µM
K562; [3]
  CC50: > 100 µM
K562; read-out: TGI
  TGI: > 100 µM
K562; read-out: pGI50 (converted)
  GI50: 3.24 µM
K562; [4]
  CC50: > 100 µM
K562; read-out: pTGI
  TGI: > 100 µM
